According to ChEMBL document CHEMBL2069237, “3-Hydroxy-3-methylglutaryl flavonol glycosides from Oxytropis falcata” (2012):

tested on: RAW264.7; test: Antiinflammatory activity in mouse RAW264.7 cells assessed as inhibition of lipopolysaccharide-induced nitric oxide production at 50 uM pre-incubated for 4 hrs before LPS challenge for 24 hrs by Griess assay; assay type: functional
Outline: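 RAW 264.7 murine macrophages grown in DMEM with 10% FBS, 2 mmol/L L-glutamine, penicillin/streptomycin, 37 °C, 5% CO2. Cells (5 × 10^5/mL) preincubated 8 h, given compound at 10 or 50 μM for 4 h, then LPS (final 1 μg/mL) for 24 h. Nitrite in supernatant measured by Griess reagent, absorbance 570 nm, against sodium nitrite standard; expressed as % inhibition.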

Compound | inhibition at 50 µM [%]
C[C@@H]1O[C@@H](OC[C@H]2O[C@@H](Oc3c(-c4ccc(O)cc4)oc4cc(O[C@@H]5O[C@@H](C)[C@H](O)[C@@H](O)[C@H]5O)cc(O)c4c3=O)[C@H](O)[C@@H](O)[C@@H]2O)[C@H](O)[C@H](O)[C@H]1O | < 5
C[C@@H]1O[C@@H](OC[C@H]2O[C@@H](Oc3c(-c4ccc(O)cc4)oc4cc(O)cc(O)c4c3=O)[C@H](O)[C@@H](O)[C@H]2O)[C@H](O)[C@H](O)[C@H]1O | < 5
O=C(/C=C/c1ccccc1)c1ccc(O)cc1O [2',4'-DIHYDROXYCHALCONE] | 40.1
CC1O[C@@H](OC[C@H]2O[C@@H](Oc3c(-c4ccc(O)cc4)oc4cc(O)cc(O)c4c3=O)C(O[C@@H]3O[C@H](C)[C@H](O)C(O)C3O)C(O)[C@H]2O)C(O)[C@@H](O)[C@H]1O (stereo partly specified) [MAURITIANIN] | < 5
COc1cc(O)c2c(=O)c(O[C@@H]3O[C@H](COC(=O)C[C@@](C)(O)CC(=O)O)[C@H](O)[C@H](O)[C@H]3O[C@@H]3O[C@@H](C)[C@H](O)[C@@H](O)[C@H]3O)c(-c3ccc(O)cc3)oc2c1 [OXYTROFLAVOSIDE A] | < 5
COc1cc(O)c2c(=O)c(O[C@@H]3O[C@H](CO)[C@H](O)[C@H](OC(=O)C[C@@](C)(O)CC(=O)O)[C@H]3O[C@@H]3O[C@@H](C)[C@H](O)[C@@H](O)[C@H]3O)c(-c3ccc(O)cc3)oc2c1 [OXYTROFLAVOSIDE B] | < 5
COc1cc(O)c2c(=O)c(O[C@@H]3O[C@H](CO)[C@H](OC(=O)C[C@@](C)(O)CC(=O)O)[C@H](O)[C@H]3O[C@@H]3O[C@@H](C)[C@H](O)[C@@H](O)[C@H]3O)c(-c3ccc(O)cc3)oc2c1 [OXYTROFLAVOSIDE C] | < 5
COc1cc(O)c2c(=O)c(O[C@@H]3O[C@H](COC(=O)C[C@@](C)(O)CC(=O)O)[C@H](O)[C@H](O)[C@H]3O)c(-c3ccc(O)cc3)oc2c1 [OXYTROFLAVOSIDE D] | < 5
COc1cc(O)c2c(=O)c(O[C@@H]3O[C@H](COC(=O)C[C@@](C)(O)CC(=O)O)[C@H](O)[C@H](O)[C@H]3O)c(-c3ccc(O[C@@H]4O[C@H](CO)[C@@H](O)[C@H](O)[C@H]4O)cc3)oc2c1 [OXYTROFLAVOSIDE E] | < 5
COc1cc(O)c2c(=O)c(O[C@@H]3O[C@H](CO)[C@H](O)[C@H](O)[C@H]3O[C@@H]3O[C@@H](C)[C@H](O)[C@@H](O)[C@H]3O)c(-c3ccc(O)cc3)oc2c1 [OXYTROFLAVOSIDE F] | < 5
COc1cc(O)c2c(=O)c(O[C@@H]3O[C@H](CO[C@@H]4O[C@@H](C)[C@H](O)[C@@H](O)[C@H]4O)[C@H](O)[C@H](O)[C@H]3O[C@@H]3O[C@@H](C)[C@H](O)[C@@H](O)[C@H]3O)c(-c3ccc(O)cc3)oc2c1 [OXYTROFLAVOSIDE G] | < 5
